Assay results: PubChem BioAssay AID463191 (Sanford-Burnham Center for Chemical Genomics, 2010)
Active and inactive are the calls of the source.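 How the source made its calls: active means compounds whose mean IC50 across repeat dose response tests falls below a set limit; inactive means the rest.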

Tested on: AML12 mouse hepatocytes, BODIPY lipid droplet imaging
Assay: hepatocyte lipid droplet accumulation inhibitors, dose response, imaging, AML12 mouse hepatocytes, high-content (AID 463191)
Settings: cells loaded with 100 µM oleic acid
Procedure, shortened: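 System – AML12 mouse hepatocyte cell line, lipid droplet imaging · Reagent – oleic acid at 100 µM final for lipid loading · Compound dosing – 7 doses, 0.5–32 µM, 0.32% DMSO · Schedule – cells grown about 20 h at 37 °C, then overnight compound exposure · Read-out – IC50 from per-cell lipid droplet intensity · Replication – duplicate points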

SMILES	IC50
CCOc1ccc(CCNC(=O)COC(=O)/C=C/c2ccc(OCC#N)c(OC)c2)cc1OCC	21 µM (inactive)
Cc1cc(C(=O)NC2CCCc3c2cnn3-c2ccc(C)c(C)c2)nc(C)n1 (stereo not given)	2.81 µM
CCOc1ccc(CCNC(=O)CS(=O)Cc2nc(-c3ccc(OC)cc3)oc2C)cc1OCC (stereo not given)	2.11 µM
Cc1cccc(NC(=O)CSc2nc3ccccc3nc2N2CCCC2)c1	5.07 µM (inactive)
Cc1ccc(NC(=O)CSc2nc3ccccc3nc2N2CCCC2)cc1	2.11 µM
COc1ccc(C(C(=O)NC(C)(C)C)N(Cc2ccc(F)cc2)C(=O)CCC(=O)Nc2cc(C)on2)cc1 (stereo not given)	2.04 µM
COc1ccc(C(C(=O)NC(C)(C)C)N(Cc2cccs2)C(=O)CCC(=O)Nc2cc(C)on2)cc1 (stereo not given)	4.16 µM
CCOc1ccc(CCNC(=O)CCS(=O)(=O)c2ccc(OC)cc2)cc1OCC	2.72 µM
COc1ccc(-c2csc(NNC3=NCCCCC3)n2)cc1	1.42 µM
CCCc1ccc(-c2csc(NC(=O)Cc3cccs3)n2)cc1	1.48 µM
CCOc1ccc(CCNC(=O)COC(=O)c2cc([N+](=O)[O-])ccc2N2CCOCC2)cc1OCC	3 µM
CCOc1ccc(C(=O)CCC(=O)NCC(=O)OCc2ccccc2)cc1OCC	8 µM (inactive)
COc1ccc(CCNC(=O)c2cc3c(F)cccc3s2)cc1OC	5.42 µM (inactive)
CCC(C)(C)NC(=O)C(c1ccc(OC)cc1)N(Cc1ccccc1)C(=O)CCC(=O)Nc1cc(C)on1 (stereo not given)	3.42 µM
FC(F)Oc1ccc(-c2csc(NNC3=NCCCCC3)n2)cc1	0.916 µM
CCCCc1ccc(NC(=O)CSc2nnc(C)c(=O)n2N)cc1	1.27 µM
CCOC(=O)c1ccc(S(=O)(=O)NCC(c2ccc(N(C)C)cc2)c2c[nH]c3ccccc23)cc1 (stereo not given)	0.927 µM
COc1ccc(NC(=O)CN2C(=O)NC(c3ccccc3)(c3ccccc3)C2=O)cc1OC	1.6 µM
CCNC(=S)N1CCc2cc(OC)c(OC)cc2C1COc1ccccc1OC (stereo not given)	3.77 µM
COc1ccc(C2(c3ccc(OC)cc3)NC(=O)N(CC(=O)Nc3ccccc3C)C2=O)cc1	1.52 µM
CC(C)c1ccc(NC(=O)CSc2nc3ccccc3nc2N2CCCC2)cc1	2.08 µM
CC(C)OC(=O)/C(=C/c1ccc2c(c1)c1ccccc1n2C)NC(=O)c1ccccc1	1.8 µM
CCCC1(c2ccccc2)NC(=O)N(CC(=O)Nc2cc(C)ccc2OC)C1=O (stereo not given)	> 32 µM (inactive)
CCOc1ccc(CCNC(=O)COC(=O)c2cc(OC)c(OC)c(OC)c2)cc1OCC	0.559 µM
CCOc1ccccc1NC(=O)CCCNC(=O)Cn1cnc2sc(C)c(C)c2c1=O	7.09 µM (inactive)

SMILES	IC50
CC1CCCN(C(=O)c2ccc3c(c2NCCO)C(=O)c2ccccc2C3=O)C1 (stereo not given)	0.765 µM
CC(=O)Nc1ccc(-c2csc(NC(=O)Cc3ccccc3F)n2)cc1	5.1 µM (inactive)
CCOc1ccc(CN(C)C(=O)CNC(=O)c2ccc3ccccc3c2)cc1OC	0.809 µM
COc1ncccc1C(=O)NC1CCCc2c1cnn2-c1ccc(C)c(C)c1 (stereo not given)	3.44 µM
CCOc1ccc(CCNC(=O)Cn2cccc2C(=O)c2ccccc2C)cc1OCC	0.867 µM
Cc1ccc(-n2nc3c(=O)n(CC(=O)NC4CCCCC4)nc(C)c3c2C)cc1	4.73 µM
COc1ccc(NC(=O)[C@H](C)NC(=O)[C@@H]2Cc3ccccc3CN2C(=O)OC(C)(C)C)cc1	7.12 µM (inactive)
COc1ccc(NC(=O)CSc2nc3ccccc3nc2N2CCCC2)cc1Cl	2.85 µM
CCn1cc(CCCC(=O)NCc2ccccc2OC)c2ccccc21	4 µM
CCCOc1ccc(/C=N/Nc2ccccc2[N+](=O)[O-])c(OCCC)c1	< 0.5 µM
c1ccc(-c2csc(NNC3=NCCCCC3)n2)cc1	0.702 µM
COc1ccc(C(C(=O)NC(C)(C)C)N(Cc2ccco2)C(=O)CCC(=O)Nc2cc(C)on2)cc1 (stereo not given)	4.84 µM
Cc1cc(C)cc(NC(=O)CSc2nc3ccccc3nc2N2CCCC2)c1	2.11 µM
O=C(CSCC(=O)N1CCCc2ccccc21)Nc1nc(-c2ccccc2)cs1	4.24 µM
CCn1cc(CCCC(=O)NCc2cccc(OC)c2)c2ccccc21	6.43 µM (inactive)
COC(=O)/C(=C/c1ccc2c(c1)c1ccccc1n2C)NC(=O)c1ccccc1	4.24 µM
CCOc1ccccc1NC(=O)N1CCCC1C(=O)Nc1ccc(-n2cnnn2)c(C)c1 (stereo not given)	1.42 µM
COc1ccc2c(c1)c(CC(=O)Nc1ccc(C)cc1)c(C)n2C(=O)c1ccc(Cl)cc1	< 0.5 µM
COc1ccc(CCNC(=O)Cc2cccc(C(F)(F)F)c2)cc1OC	9.06 µM (inactive)
CCOc1ccc(CCNC(=O)CSc2cc(=O)n(CC)c3ccccc23)cc1OCC	1.1 µM
COC(=O)/C(=C\c1ccc2c(c1)c1ccccc1n2C)NC(=O)c1ccccc1	3.3 µM
C=CCOc1ccc(-c2nc3c(c(=O)[nH]c(=O)n3Cc3ccccc3)n2CCCOC)cc1	2.98 µM
COc1ccc(C(C(=O)NC2CCCC2)N(CCC(C)C)C(=O)CCC(=O)Nc2cc(C)on2)cc1 (stereo not given)	5.9 µM (inactive)
COc1ccc(C(=O)OCC(=O)NC(C)CCc2ccccc2)cc1OC (stereo not given)	11.7 µM (inactive)
CCOc1ccc(NC(=O)CCSc2nc3c(c(CC)c2C#N)C(=O)CC(C)(C)C3)cc1	1.77 µM

SMILES	IC50
Cc1cc(C(=O)NC2CCCc3c2cnn3-c2cccc(C)c2C)c(C)o1 (stereo not given)	2.23 µM
O=C(Cc1cccc2ccccc12)Nc1nc(-c2cccc([N+](=O)[O-])c2)cs1	4.3 µM
CCOc1ccc(CCNC(=O)CCCn2c(=O)c3cccn3c3cccnc32)cc1OCC	1.88 µM
O=C1C(NS(=O)(=O)c2ccccc2)=C(N2CCN(c3ccc(F)cc3)CC2)C(=O)c2ccccc21	1.78 µM
CC(=O)c1cccc(N=Nc2c(-c3ccccc3)[nH]n(-c3ccccc3)c2=O)c1	0.633 µM
CCCOc1ccc(C(=O)OCC(=O)NCCc2ccc(OCC)c(OCC)c2)cc1OC	0.593 µM
CC1=C(C(=O)NC2CCCc3c2cnn3-c2cccc(C)c2C)OCCO1 (stereo not given)	11.8 µM (inactive)
COc1ccc(C(=O)CCC(=O)NCCc2c[nH]c3ccccc23)cc1OC	2.12 µM
CCOc1ccccc1NC(=O)CCC(=O)Nc1ccccc1OCC	4.18 µM
COc1cccc(NC(=O)CSc2nc3ccccc3nc2N2CCCC2)c1	5.26 µM (inactive)
CCOc1ccc(CC(=O)Nc2ccc(NC(=O)c3ccco3)cc2)cc1OCC	2.35 µM
CCOc1ccc(CCNC(=O)c2cccs2)cc1OCC	2.35 µM
COc1ccc(CCNC(=O)c2cc(-c3ccccc3)c(N3CCOCC3)s2)c(OC)c1OC	< 0.5 µM
CC1CC(C)CN(C(=O)c2ccc3c(c2NCCO)C(=O)c2ccccc2C3=O)C1 (stereo not given)	0.687 µM
CC1CCN(C2=C(NS(=O)(=O)c3ccc(Br)cc3)C(=O)c3ccccc3C2=O)CC1	0.703 µM
CCOc1ccc(CCNC(=O)/C=C/c2ccco2)cc1OCC	1.05 µM
COc1ccccc1CNS(=O)(=O)c1ccc2c(c1)CC(C)N2C(=O)C1CCC1 (stereo not given)	0.68 µM
CCOc1ccc(CCNC(=O)C(C)n2nc(C)n3c(cc4occc43)c2=O)cc1OCC (stereo not given)	3.61 µM
CCOc1cc2c(cc1OCC)C(c1ccc(OC)cc1)N(c1ccccc1)C(=O)C2 (stereo not given)	> 32 µM (inactive)
Nc1nc(-c2ccccc2)c(N=Nc2cccc3ccccc23)s1	0.525 µM
O=C(Cc1coc2ccc3ccccc3c12)NC1CCCc2ccccc21 (stereo not given)	4.39 µM
CC1CCCN(C2=C(NS(=O)(=O)c3ccc(Br)cc3)C(=O)c3ccccc3C2=O)C1 (stereo not given)	0.927 µM
COc1ccc(C(=O)OC(C)C(=O)NC(C)CCc2ccccc2)cc1[N+](=O)[O-] (stereo not given)	0.549 µM
CCOc1ccc(C(C)NC(=O)Cc2ccccc2)cc1OCC (stereo not given)	> 32 µM (inactive)
Cc1ccc(CNC(=O)CCCc2c[nH]c3ccccc23)cc1	11.2 µM (inactive)

SMILES	IC50
COc1ccc(C(C(=O)NC(C)(C)C)N(Cc2ccc(C)cc2)C(=O)CCC(=O)Nc2cc(C)on2)cc1 (stereo not given)	2.3 µM
CCOc1ccc(CCNC(=O)COC(=O)c2cc(OC)cc(OC)c2)cc1OCC	6.12 µM (inactive)
COCCNC(=S)N1CCc2cc(OC)c(OC)cc2C1COc1cc(C)cc(C)c1 (stereo not given)	4.08 µM
COCc1ccc(C(=O)NC2CCCc3c2cnn3-c2ccc(C)c(C)c2)o1 (stereo not given)	2.44 µM
CCOc1ccc(CCNC(=O)C2CC=CCC2C(=O)OC(C)C)cc1OCC (stereo not given)	0.746 µM
COc1ccc(C(C(=O)NC(C)(C)C)N(CCC(C)C)C(=O)CCC(=O)Nc2cc(C)on2)cc1 (stereo not given)	1.2 µM
CCCCCn1c(N)c(-c2nc3ccccc3s2)c2c([N+](=O)[O-])nn(CC)c(=O)c21	7.46 µM (inactive)
Cc1cccc(C(C(=O)NC2CCCC2)N(C(=O)c2csnn2)C2CCCC2)c1 (stereo not given)	23.9 µM (inactive)
CCC(C)(C)NC(=O)C(c1sccc1C)N(Cc1ccco1)C(=O)c1csnn1 (stereo not given)	11.9 µM (inactive)
CCOc1ccc(CN(C)C(=O)CNC(=O)Cc2cccc3ccccc23)cc1	0.566 µM
CCOc1ccc(C(=O)NCC(=O)NC(C)CCc2ccccc2)cc1OCC (stereo not given)	0.858 µM
COc1ccc(C(=O)OCC(=O)NC(C)CCc2ccccc2)c(OC)c1 (stereo not given)	10.6 µM (inactive)
COc1ccc(C2(c3ccc(OC)cc3)NC(=O)N(CC(=O)Nc3cc(C)ccc3OC)C2=O)cc1	< 0.5 µM
CCOc1ccc(CCNC(=O)CS(=O)Cc2nc(-c3ccccc3C)oc2C)cc1OCC (stereo not given)	5.36 µM (inactive)
CCCCN(C(=O)CCC(=O)Nc1cc(C)on1)C(C(=O)NC1CCCC1)c1ccc(OCC)cc1 (stereo not given)	4.07 µM
C/C(=N\Nc1ccc(S(=O)(=O)Nc2ccccc2)cc1[N+](=O)[O-])c1ccc(N2CCOCC2)cc1	1.28 µM
COc1ccc(CC(=O)Nc2oc(-c3ccccc3)c(-c3ccccc3)c2C#N)cc1OC	1.26 µM
CCc1ccc(NC(=O)CSc2nc3ccccc3nc2N2CCCC2)cc1	1.94 µM
CCOc1ccc(-c2csc(NNC3=NCCCCC3)n2)cc1	1.22 µM
CCOc1ccc(CCNC(=O)Nc2ccccc2)cc1OCC	0.583 µM
CCOc1ccc(CCNC(=O)CCNC(=O)c2ccccc2Cl)cc1OCC	5.88 µM (inactive)
CCOc1ccc(CCNC(=O)Cn2nc(C)c3c(C)n(-c4ccccc4)nc3c2=O)cc1OCC	< 0.5 µM
CCOc1ccccc1Nc1nnc(SC(C)C(=O)Nc2nc(-c3ccccc3)cs2)s1 (stereo not given)	1.25 µM
c1cc2c(cc1-c1csc(NNC3=NCCCCC3)n1)OCCO2	1.07 µM
COc1ccc(NC(=O)CCC(=O)Nc2cc(OC)c(NC(=O)c3cccs3)cc2OC)cc1	0.71 µM
